Measured values published in ChEMBL document CHEMBL3244096, “Modifications of primaquine as antimalarials. 1. 5-Phenoxy derivatives of primaquine” (J Med Chem, 1977).
Activity calls are given as the source filed them.

What was measured:
Plasmodium berghei [1] = experiment: Antimalarial activity against blood schizont stage of Plasmodium berghei infected in mouse assessed as mean survival days of host at 320 mg/kg (reference value: 6.1 days); type: functional
Plasmodium berghei [2] = experiment: Antimalarial activity against blood schizont stage of Plasmodium berghei infected in mouse assessed as mean survival days of host at 20 mg/kg (reference value: 6.1 days); type: functional
Plasmodium berghei [3] = experiment: Antimalarial activity against blood schizont stage of Plasmodium berghei infected in mouse assessed as mean survival days of host at 160 mg/kg (reference value: 6.1 days); type: functional
Plasmodium berghei [4] = experiment: Antimalarial activity against blood schizont stage of Plasmodium berghei infected in mouse assessed as mean survival days of host at 40 mg/kg (reference value: 6.1 days); type: functional
Plasmodium berghei [5] = experiment: Antimalarial activity against blood schizont stage of Plasmodium berghei infected in mouse assessed as mean survival days of host at 80 mg/kg (reference value: 6.1 days); type: functional
Plasmodium berghei [6] = experiment: Antimalarial activity against blood schizont stage of Plasmodium berghei infected in mouse assessed as mean survival days of host at 640 mg/kg (reference value: 6.1 days); type: functional
Mus musculus [7] = experiment: Toxicity in mouse infected with blood schizont stage of Plasmodium berghei assessed as mortality at 320 mg/kg measured prior to 6th day; type: organism-based; design: dose 320 mg/kg; settings: in vivo
Outline: (§1)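 In P. berghei-infected mice, five per group, deaths occurring before day 6 after infection are recorded as drug-toxic deaths.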

Plasmodium cynomolgi [8] = experiment: Antimalarial activity against sporozoite stage of Plasmodium cynomolgi infected in rhesus monkey assessed as radical curative activity at 0.25 mg/kg measured for 90 days; type: functional, organism-based; design: dose 0.25 mg/kg
Outline: (§2)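 Rhesus monkeys infected by sporozoite inoculation of Plasmodium cynomolgi and dosed at the mg/kg levels given. Results are recorded as cures per number of animals, or as the day of relapse. An animal with no relapse within 90 days is counted as cured.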

Mus musculus [9] = experiment: Toxicity in mouse infected with blood schizont stage of Plasmodium berghei assessed as mortality at 160 mg/kg measured prior to 6th day; type: organism-based; design: dose 160 mg/kg; settings: in vivo; outline: as §1
Mus musculus [10] = experiment: Toxicity in mouse infected with blood schizont stage of Plasmodium berghei assessed as mortality at 640 mg/kg measured prior to 6th day; type: organism-based; design: dose 640 mg/kg; settings: in vivo; outline: as §1
Plasmodium cynomolgi [11] = experiment: Antimalarial activity against sporozoite stage of Plasmodium cynomolgi infected in rhesus monkey assessed as radical curative activity at 0.75 mg/kg measured for 90 days; type: functional, organism-based; design: dose 0.75 mg/kg; outline: as §2
Plasmodium cynomolgi [12] = experiment: Antimalarial activity against sporozoite stage of Plasmodium cynomolgi infected in rhesus monkey assessed as radical curative activity at 1 mg/kg measured for 90 days; type: functional, organism-based; design: dose 1 mg/kg; outline: as §2
Plasmodium cynomolgi [13] = experiment: Antimalarial activity against sporozoite stage of Plasmodium cynomolgi infected in rhesus monkey assessed as radical curative activity at 0.125 mg/kg measured for 90 days; type: functional, organism-based; design: dose 0.125 mg/kg; outline: as §2
Plasmodium cynomolgi [14] = experiment: Antimalarial activity against sporozoite stage of Plasmodium cynomolgi infected in rhesus monkey assessed as radical curative activity at 10 mg/kg measured for 90 days; type: functional, organism-based; design: dose 10 mg/kg; outline: as §2
Plasmodium cynomolgi [15] = experiment: Antimalarial activity against sporozoite stage of Plasmodium cynomolgi infected in rhesus monkey assessed as radical curative activity at 0.5 mg/kg measured for 90 days; type: functional, organism-based; design: dose 0.5 mg/kg; outline: as §2
Plasmodium berghei [16] = experiment: Antimalarial activity against blood schizont stage of Plasmodium berghei infected in mouse assessed as complete disease cure at 640 mg/kg measured 60 days post infection infection; type: functional, organism-based; design: dose 640 mg/kg
Outline: (§3)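 Mice infected with blood-stage Plasmodium berghei, five animals per group, following the Osdene et al. method. Cures are the number of mice alive 60 days after infection. Deaths before day 6 are scored as toxic. Activity is read as the increase in mean survival time over untreated controls, and a group counts as active when its MST exceeds twice the control MST.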

Plasmodium berghei [17] = experiment: Antimalarial activity against blood schizont stage of Plasmodium berghei infected in mouse assessed as complete disease cure at 320 mg/kg measured 60 days post infection infection; type: functional, organism-based; design: dose 320 mg/kg; outline: as §3

Row | SMILES | Survival (Plasmodium berghei [1]) | Survival (Plasmodium berghei [2]) | Survival (Plasmodium berghei [3]) | Survival (Plasmodium berghei [4]) | Survival (Plasmodium berghei [5]) | Survival (Plasmodium berghei [6]) | Activity (Mus musculus [7]) | Activity (Plasmodium cynomolgi [8]) | Activity (Mus musculus [9]) | Activity (Mus musculus [10]) | Activity (Plasmodium cynomolgi [11]) | Activity (Plasmodium cynomolgi [12]) | Activity (Plasmodium cynomolgi [13]) | Activity (Plasmodium cynomolgi [14]) | Activity (Plasmodium cynomolgi [15]) | Activity (Plasmodium berghei [16]) | Activity (Plasmodium berghei [17])
1 | COc1cc(NC(C)CCCN)c2ncccc2c1Oc1ccccc1.O.O=P(O)(O)O (configuration not stated) | 7.5 days | 0.3 days | 5.1 days | 1.5 days | 1.7 days | 9.9 days |  |  |  |  |  |  |  |  |  |  | 
2 | COc1cc(NC(C)CCCN)c2ncccc2c1 (configuration not stated) [PRIMAQUINE] |  | 4 days |  | 5 days | 9.4 days |  | Toxic | inactive | Toxic | Toxic | Active |  |  |  |  |  | 
3 | COc1cc(NC(C)CCCN)c2ncccc2c1Oc1ccc(NC(C)=O)cc1 (configuration not stated) |  |  |  |  |  |  |  | inactive |  |  | inactive | inactive | inactive | inactive | inactive |  | 
4 | COc1cc(NC(C)CCCN)c2ncccc2c1Oc1ccc(F)cc1.O.O=C(O)CC(O)(CC(=O)O)C(=O)O (configuration not stated) |  | 2.1 days | 8.9 days | 5.7 days | 7.5 days |  |  |  |  |  |  |  | inactive |  | inactive | Active | Active
5 | COc1cc(NC(C)CCCN)c2ncccc2c1Oc1ccc(Cl)cc1 (configuration not stated) | 8.1 days | 0.7 days | 7.1 days | 4.7 days | 5.5 days |  |  | inactive |  |  |  | Active |  | Active | Active |  | 
